From publication PMC5598371 (Toxicology Reports, 2015)

How the values were obtained:
[1] = system: HGF/HPLF/HPC vs human OSCC cell lines; settings: mean CC50 HGF/HPLF/HPC / mean CC50 OSCC lines; cited from earlier work
[2] = system: HOK vs human OSCC cell lines; assay: Tumor-specificity; type: cell-based; settings: for Tumor-specificity index (TS) E/B: CC50 HOK / mean CC50 OSCC lines; for Potency-selectivity expression (PSE) E/B^2: TS x (1/B) x 100, HOK as normal cells
[3] = system: HGF/HPLF/HPC vs human OSCC cell lines; assay: Tumor-specificity; type: cell-based; settings: TS x (1/B) x 100; HGF/HPLF/HPC as normal cells
HSC-4 = settings: read-out: 50% cytotoxic concentration (CC50); HSC-4, derived from tongue; cited from earlier work
Ca9-22 = settings: read-out: 50% cytotoxic concentration (CC50); Ca9-22, derived from gingiva (A); cited from earlier work
HSC-2 = settings: read-out: 50% cytotoxic concentration (CC50); HSC-2, derived from tongue; cited from earlier work
Pulp cell (HPC) = settings: read-out: 50% cytotoxic concentration (CC50), normal; cited from earlier work
HSC-3 = settings: read-out: 50% cytotoxic concentration (CC50); HSC-3, derived from tongue; cited from earlier work
[4] = system: Periodontal ligament fibroblast (HPLF); settings: read-out: 50% cytotoxic concentration (CC50), normal; cited from earlier work
[5] = system: Gingival fibroblast (HGF); settings: read-out: 50% cytotoxic concentration (CC50), normal (C); cited from earlier work
[6] = system: HGEP vs human OSCC cell lines; assay: Tumor-specificity; type: cell-based; settings: for Tumor-specificity index (TS) F/B: CC50 HGEP / mean CC50 OSCC lines; for Potency-selectivity expression (PSE) F/B^2: TS x (1/B) x 100, HGEP as normal cells
[7] = Cytotoxic activity, MTT method; type: cell-based; settings: human
HGF vs Ca9-22 = settings: CC50 HGF / CC50 Ca9-22; cited from earlier work
[8] = Cytotoxic activity, MTT method; type: cell-based; settings: human, oral keratinocytes (HOK), normal epithelial cells
In short: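 HOK grown in keratinocyte growth supplement medium, harvested with 0.25% trypsin-0.025% EDTA. Seeded at 2.5 × 10^3 cells/0.1 ml, grown 48 h, then medium replaced with fresh medium containing test compound dilutions (80 mM DMSO stocks; final DMSO usually below […]) or matched DMSO vehicle. After incubation, 0.2 mg/ml MTT for 3 h, DMSO lysis, A540. CC50 from dose–response curve.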

HSC-2 cells [9] = assay: Time course of cytotoxicity induction; type: cell-based, human
In short: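 Pulse-chase in HSC-2 (DMEM, 10% heat-inactivated FBS, 37 °C, 5% CO2). Cells seeded at 2.5 × 10^3/0.1 ml and grown 48 h. Exposed to graded test compound concentrations for varied times, then switched to drug-free medium until 47 h after first addition. Viability by MTT (0.2 mg/ml, 3 h, A540). CC50 from dose–response curve. Triplicates (Exp. I), quadruplicates (Exp. II).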

[10] = Effect of tetraethylammonium or cycloheximide on cytotoxicity; type: cell-based; settings: Supplementary Fig. 3
HSC-2 cells [11] = assay: Metabolomic analysis; type: cell-based, human
In short: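 HSC-2 seeded 5 × 10^5 cells/10 ml, grown 48 h, re-fed for 30 min at 37 °C, then treated 3 h with 0, 1, 3 or 10 μM. Trypan-blue cell counts taken. Extraction: mannitol wash, then methanol with internal standards, chloroform/water partition and 5 kDa ultrafiltration. CE-TOFMS run in cation (1 M formic acid) and anion (50 mM ammonium acetate, pH 8.5) modes. One-point external calibration, normalised per cell. Quadruplicates, mean ± S.D., FDR-corrected p.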

HSC-2 cells [12] = assay: Fine cell structure under transmission electron microscope; type: cell-based, human; settings: 3 h with 3 or 10 μM, compared with control cells
In short: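 HSC-2 cells were seeded at 5 × 10^5 cells/10 ml and […]. After a medium change, near-confluent cells were exposed 3 h to test compound (0, 3 or 10 μM) and washed in cold PBS. Fixation: 2% glutaraldehyde/0.1 M cacodylate pH 7.4, 1 h, 4 °C, then scraped, pelleted and post-fixed 90 min in 1% OsO4. Dehydrated, Araldite-embedded, thin sections stained with uranyl acetate and lead citrate; TEM at ×5000, 100 kV.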

HSC-2 cells [13] = assay: Western blot analysis of apoptosis and autophagy markers; type: cell-based, human
In short: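 HSC-2 cells treated with or without 10 μM for 4, 7.5 or 23 h. Laemmli whole-cell lysates (5 × 10^4 cells/lane) run on 12% SDS-PAGE and blotted to PVDF. Blocked 1 h in 5% BSA/TBS-Tween (pH 7.6). Primary anti-PARP, anti-caspase-3, anti-LC3 (1:1000) and anti-GAPDH (1:20,000) overnight at 4 °C, then HRP anti-rabbit 1 h at room temperature. Chemiluminescent detection; band densities expressed relative to GAPDH.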

[14] = 3 h, 1, 3 or 10 μM, not significant

O=c1[nH]cc(F)c(=O)[nH]1 [5-FU, 5-fluorouracil, reference compound]
Tumor-specificity index (TS) D/B [1]: >55.6
Tumor-specificity index (TS) E/B [2]: 1.4
Potency-selectivity expression (PSE) E/B^2 [2]: 7.8
Potency-selectivity expression (PSE) D/B^2 [3]: >309
CC50 (HSC-4): 13 µM
CC50 (Ca9-22): 29 µM
CC50 (HSC-2): 13 µM
CC50 (Pulp cell (HPC)): > 1000 µM
CC50 (HSC-3): 16 µM
CC50 [4]: > 1000 µM
CC50 [5]: > 1000 µM
Tumor-specificity index (TS) F/B [6]: 1.0
Potency-selectivity expression (PSE) F/B^2 [6]: 5.6
CC50 [7]: 18.8 µM
Tumor-specificity index (TS) C/A (HGF vs Ca9-22): >34.5
CC50 [8]: 24.7 µM

COc1cccc2c1C(=O)c1c(O)c3c(c(O)c1C2=O)C[C@@](O)(C(=O)CO)C[C@@H]3O[C@H]1C[C@H](N)[C@H](O)[C@H](C)O1 [Doxorubicin, doxorubicin, reference compound]
Tumor-specificity index (TS) D/B [1]: >26.0
Tumor-specificity index (TS) E/B [2]: 8.7
Potency-selectivity expression (PSE) E/B^2 [2]: 5800
Potency-selectivity expression (PSE) D/B^2 [3]: >17333
CC50 (HSC-4): 0.094 µM
CC50 (Ca9-22): 0.26 µM
CC50 (HSC-2): 0.12 µM
CC50 (Pulp cell (HPC)): > 10 µM
CC50 (HSC-3): 0.11 µM
CC50 [4]: 0.87 µM
CC50 [5]: 0.87 µM
Tumor-specificity index (TS) F/B [6]: 0.2
Potency-selectivity expression (PSE) F/B^2 [6]: 133
CC50 [7]: 0.027 µM
Tumor-specificity index (TS) C/A (HGF vs Ca9-22): 3.3
CC50 [8]: 1.31 µM

COc1ccc(/C=C/c2coc3ccc(OC)cc3c2=O)cc1 [compound 4, (E)-6-methoxy-3-(4-methoxystyryl)-4H-chromen-4-one]
dead cells produced (HSC-2 cells [9]; higher concentrations, Fig. 2): more than 90%
effect of pretreatment with cycloheximide on cytotoxicity [10]: inhibited
Tumor-specificity index (TS) D/B [1]: 40.3
Tumor-specificity index (TS) E/B [2]: 10.9
Potency-selectivity expression (PSE) E/B^2 [2]: 170
Potency-selectivity expression (PSE) D/B^2 [3]: 630
CC50 (HSC-4): 9.2 µM
CC50 (Ca9-22): 4.4 µM
CC50 (HSC-2): 4.4 µM
CC50 (Pulp cell (HPC)): 396 µM
CC50 (HSC-3): 7.7 µM
CC50 [4]: 150 µM
CC50 [5]: 229 µM
Tumor-specificity index (TS) F/B [6]: 27.8
Potency-selectivity expression (PSE) F/B^2 [6]: 434
CC50 [7]: 178 µM
Tumor-specificity index (TS) C/A (HGF vs Ca9-22): 52.0
CC50 [8]: 70 µM

COc1ccc2occ(/C=C/c3cc(OC)c(OC)c(OC)c3)c(=O)c2c1 [compound 6, (E)-6-methoxy-3-(3,4,5-trimethoxystyryl)-4H-chromen-4-one]
viable cells left (HSC-2 cells [9]; higher concentrations, Fig. 2): 30%
effect of pretreatment with cycloheximide on cytotoxicity [10]: inhibited
Tumor-specificity index (TS) D/B [1]: 26.1
Tumor-specificity index (TS) E/B [2]: 5.9
Potency-selectivity expression (PSE) E/B^2 [2]: 45
Potency-selectivity expression (PSE) D/B^2 [3]: 200
CC50 (HSC-4): 13 µM
CC50 (Ca9-22): 10 µM
CC50 (HSC-2): 6.8 µM
CC50 (Pulp cell (HPC)): 284 µM
CC50 (HSC-3): 21 µM
CC50 [4]: 190 µM
CC50 [5]: 544 µM
Tumor-specificity index (TS) F/B [6]: 46.9
Potency-selectivity expression (PSE) F/B^2 [6]: 361
CC50 [7]: 610 µM
Tumor-specificity index (TS) C/A (HGF vs Ca9-22): 54.4
CC50 [8]: 77 µM

COc1ccc2occ(/C=C/c3ccc(O)cc3)c(=O)c2c1 [compound 11, (E)-3-(4-hydroxystyryl)-6-methoxy-4H-chromen-4-one]
CC50 (HSC-2 cells [9]; Homo sapiens, HSC-2, Exp. I, exposure time 21 h, drug-free medium until 47 h): < 1.56 µM
dead cells produced (HSC-2 cells [9]; higher concentrations, Fig. 2): more than 90%
treatment time at which cytotoxicity was triggered (HSC-2 cells [9]; pulse-chase, HSC-2): 3 h
effect of BH blocker (tetraethylammonium) on cytotoxicity [10]: not inhibited
effect of pretreatment with cycloheximide on cytotoxicity [10]: inhibited
Tumor-specificity index (TS) D/B [1]: 69.0
Tumor-specificity index (TS) E/B [2]: 9.5
Potency-selectivity expression (PSE) E/B^2 [2]: 475
intracellular concentration of 2-oxoglutarate (HSC-2 cells [11]; 3 h, 1, 3 and 10 μM, Fig. 6A): reduced, but not significantly
intracellular concentrations of 4-methyl-2-oxopentanoate, 2-hyroxyglutarate, creatine, 2-oxoisopentanoate (Q < 0.2), glycine and choline (p < 0.05) (HSC-2 cells [11]; 3 h, 1, 3 and 10 μM, Fig. 6A): significantly reduced
intracellular concentrations of diethanolamine and CDP-choline (HSC-2 cells [11]; 3 h, 1, 3 and 10 μM, Fig. 6B): increased, but not significantly
intracellular concentrations of proline, asparagine, DHAP, Ru5P, transcinnamate, γ-butyrobetaine (Q < 0.2) and glutamic acid (p < 0.05) (HSC-2 cells [11]; 3 h, 1, 3 and 10 μM, Fig. 6B): significantly increased
NADH/NAD+ ratio (HSC-2 cells [11]; [14]): minor increase
glycolytic metabolites (glucose-6-phosphate, fructose 6-phosphate, fructose 1,6-bisphospate, 3-phosphoglyceric acid) (HSC-2 cells [11]; [14]): minor increase
intracellular concentration of metabolites in TCA cycle (citrate, cis-aconiate, succinate, fumarate, malate) (HSC-2 cells [11]; [14]): minor reduction
lactate (HSC-2 cells [11]; [14]): minor reduction
polyamine pathway (putrescine, spermidine) (HSC-2 cells [11]; [14]): minor reduction
ratio of AMP/ATP (HSC-2 cells [11]; [14]): minor reduction
ratio of GMP/GTP (HSC-2 cells [11]; [14]): minor reduction
urea cycle (citrullin, arginine, ornithine) (HSC-2 cells [11]; [14]): no change or minor reduction
extracellular concentration of diethanolamine after treatment (HSC-2 cells [11]; culture medium, before treatment 12.1 ± 13.4 μM): 11.8 ± 5.3 µM
Potency-selectivity expression (PSE) D/B^2 [3]: 3450
CC50 (HSC-4): 1.2 µM
CC50 (Ca9-22): 2.1 µM
CC50 (HSC-2): 1 µM
CC50 (Pulp cell (HPC)): 272 µM
mitochondrial vacuolization (HSC-2 cells [12]): mitochondrial vacuolization became prominent
CC50 (HSC-3): 3.6 µM
CC50 [4]: 74 µM
CC50 [5]: 67 µM
Tumor-specificity index (TS) F/B [6]: >400
Potency-selectivity expression (PSE) F/B^2 [6]: >20000
CC50 [7]: > 800 µM
Tumor-specificity index (TS) C/A (HGF vs Ca9-22): 31.9
CC50 [8]: 19 µM
LC3-II expression (autophagy marker) (HSC-2 cells [13]; 10 μM for 4, 7.5 and 23 h): decreased time-dependently to undetectable level
cleaved PARP1 and caspase-3 (apoptosis marker) (HSC-2 cells [13]; 10 μM, 23 h after treatment): appearance of cleaved PARP1 and caspase-3
full length PARP (HSC-2 cells [13]; 10 μM, 23 h after treatment): loss of full length PARP
type of cell death (HSC-2 cells [13]; 10 μM, HSC-2): induced apoptotic cell death after suppression of autophagy
